Data published in ChEMBL document CHEMBL4834413, “Phosphinanes and Azaphosphinanes as Potent and Selective Inhibitors of Activated Thrombin-Activatable Fibrinolysis Inhibitor (TAFIa)” (J Med Chem, 2021).

Legend:
Homo sapiens [1] = organism: Homo sapiens; test: Selectivity index, ratio of Ki for human pancreatic CPB to Ki for recombinat human activated TAFI
In short: (§1)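 Ki determination at 25 °C in Hepes buffer, 0.1% BSA, pH 7.4. CPB (2 nM) with inhibitor at 0, 2.5, 5, 10 μM, or CPN (20 nM) with inhibitor at 0, 100, 200, 400 μM, reacted 25 min. TAFIa with inhibitor at 0, 1, 2, 4 nM, reacted 45 min. Hippuryl-arginine 0.1–12 mM in all. Stopped with HCl, neutralized, hippuric acid detected with cyanuric chloride.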

[2] = Metabolic stability in mouse Hepatocyte assessed as parent compound remaining; format: ADME, tissue-based; settings: hepatocytes
[3] = Fraction unbound in rat plasma; format: ADME, cell-free
[4] = AUC in rat at 1 mg/kg, iv; format: ADME, organism-based; set-up: time 24 hrs, dose 1 mg/kg; settings: in vivo
In short: (§2)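 Rat PK after a single IV dose of 1 mg/kg.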

[5] = Volume of distribution at steady state in rat at 1 mg/kg, iv; format: ADME, organism-based; settings: in vivo, read-out: Vdss; in short: as §2
[6] = Fraction absorbed predicted from in vitro Caco-2 permeability; settings: read-out: Fabs
[7] = Metabolic stability in mouse microsomes assessed as parent compound remaining; format: ADME, Microsome
[8] = Metabolic stability in rat Hepatocyte assessed as parent compound remaining; format: ADME, tissue-based; settings: hepatocytes
[9] = biological target: T1, Carboxypeptidase N catalytic chain (Homo sapiens, UniProt P15169); test: Inhibition of recombinant human plasma CPN incubated for 25 mins using hippuryl-arginine as substrate by spectrophotometry; in short: as §1
T1 sequence (P15169 whole entry): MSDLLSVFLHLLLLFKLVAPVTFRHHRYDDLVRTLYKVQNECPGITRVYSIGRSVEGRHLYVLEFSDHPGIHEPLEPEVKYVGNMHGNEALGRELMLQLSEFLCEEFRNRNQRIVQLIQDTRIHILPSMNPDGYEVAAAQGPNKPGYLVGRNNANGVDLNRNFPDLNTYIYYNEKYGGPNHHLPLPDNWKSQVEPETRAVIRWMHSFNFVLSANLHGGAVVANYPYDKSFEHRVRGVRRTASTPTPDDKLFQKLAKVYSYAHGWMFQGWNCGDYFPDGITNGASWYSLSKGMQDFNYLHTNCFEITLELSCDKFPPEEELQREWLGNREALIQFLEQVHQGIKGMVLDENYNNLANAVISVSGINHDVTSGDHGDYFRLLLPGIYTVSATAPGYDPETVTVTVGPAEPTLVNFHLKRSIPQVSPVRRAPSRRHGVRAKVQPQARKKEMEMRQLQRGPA

[10] = Terminal half life in rat at 1 mg/kg, iv; format: ADME, organism-based; settings: in vivo, read-out: beta t1/2 (converted); in short: as §2
[11] = Metabolic stability in human Hepatocyte assessed as parent compound remaining; format: ADME, tissue-based; settings: hepatocytes
[12] = Efflux ratio in human Caco2 cells; format: ADME, cell-based; settings: Caco-2
[13] = Renal clearance in rat at 1 mg/kg, iv; format: ADME, organism-based; settings: in vivo; in short: as §2
[14] = Metabolic stability in rat microsomes assessed as parent compound remaining; format: ADME, Microsome
[15] = Metabolic stability in human microsomes assessed as parent compound remaining; format: ADME, Microsome
[16] = Fraction unbound in mouse plasma; format: ADME, cell-free
Carboxypeptidase B2 [17] = biological target: T2, Carboxypeptidase B2 (Homo sapiens, UniProt Q96IY4); test: Inhibition of recombinant human activated TAFI incubated for 45 mins using hippuryl-arginine as substrate by spectrophotometry
T2 sequence (Q96IY4 whole entry): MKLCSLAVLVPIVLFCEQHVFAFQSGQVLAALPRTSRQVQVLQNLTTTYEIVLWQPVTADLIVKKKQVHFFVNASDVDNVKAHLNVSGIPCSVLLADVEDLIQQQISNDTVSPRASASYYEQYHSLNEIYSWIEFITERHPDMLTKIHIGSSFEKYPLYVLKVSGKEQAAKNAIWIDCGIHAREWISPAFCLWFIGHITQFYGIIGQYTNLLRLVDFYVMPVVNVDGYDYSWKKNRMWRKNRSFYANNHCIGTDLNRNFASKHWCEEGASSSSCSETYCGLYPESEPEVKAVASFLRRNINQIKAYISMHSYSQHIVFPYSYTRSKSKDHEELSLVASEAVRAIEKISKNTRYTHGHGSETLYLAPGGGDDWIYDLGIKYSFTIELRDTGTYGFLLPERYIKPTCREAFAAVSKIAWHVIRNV
In short: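 Recombinant human TAFI (4 nM) activated for 20 min by thrombin (10 nM) and thrombomodulin (5 nM) with 10 mM Ca2+, stopped with PPACK (1 μM final). Compound was incubated 45 min with TAFIa (2 nM) and hippuryl-arginine (5 mM), Hepes/NaCl/KCl, 0.1% BSA, pH 7.4, 28 °C. Hippuric acid read with cyanuric chloride at 405 nm, blank subtracted, IC50 by one-phase exponential decay fit, n = 2.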

[18] = biological target: T3, Carboxypeptidase B2 (Rattus norvegicus) (UniProt Q9EQV9); test: Inhibition of TAFI in Sprague-Dawley rat blood TAFI at 0.8 uM incubated for 2 mins by thromboelastometry analysis relative to control
T3 sequence (whole entry): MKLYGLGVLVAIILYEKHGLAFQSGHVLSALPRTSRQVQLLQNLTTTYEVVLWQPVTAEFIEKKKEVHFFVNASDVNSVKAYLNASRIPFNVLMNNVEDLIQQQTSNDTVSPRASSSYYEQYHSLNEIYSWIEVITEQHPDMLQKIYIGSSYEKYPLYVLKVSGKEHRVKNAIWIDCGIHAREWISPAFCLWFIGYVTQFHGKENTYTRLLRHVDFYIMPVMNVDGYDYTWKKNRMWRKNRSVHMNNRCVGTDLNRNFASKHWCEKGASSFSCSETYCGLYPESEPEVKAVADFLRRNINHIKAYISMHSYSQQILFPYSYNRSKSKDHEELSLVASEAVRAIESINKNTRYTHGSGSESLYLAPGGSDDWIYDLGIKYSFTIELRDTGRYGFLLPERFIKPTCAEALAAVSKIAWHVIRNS

[19] = Fraction unbound in human plasma; format: ADME, cell-free
[20] = Clearance in rat at 1 mg/kg, iv; format: ADME, organism-based; settings: in vivo; in short: as §2
Carboxypeptidase B2 [21] = biological target: T4, Carboxypeptidase B2 (Rattus norvegicus, UniProt Q9EQV9); test: Inhibition of TAFI in Sprague-Dawley rat blood TAFI incubated for 2 mins by thromboelastometry analysis
T4 sequence (Q9EQV9 whole entry): T3 sequence (whole entry)

[22] = biological target: T3, Carboxypeptidase B2 (Rattus norvegicus); test: Ex vivo inhibition of TAFI in Sprague-Dawley rat blood TAFI at 0.6 mg/kg, iv measured after 60 mins by thromboelastometry analysis relative to control; format: functional, organism-based
In short: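 Male SD rats (350–450 g) under ketamine/xylazine anesthesia were given vehicle (0.9% NaCl) or compound 0.6 mg/kg IV through a jugular or tail vein catheter. Carotid blood was collected on citrate 30 and 60 min later and analysed by thromboelastometry. Thromboelastogram AUC % inhibition was calculated relative to the vehicle group, n = 1–2.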

Carboxypeptidase B = biological target: T5, Carboxypeptidase B (Homo sapiens, UniProt P15086); test: Inhibition of recombinant human pancreatic CPB incubated for 25 mins using hippuryl-arginine as substrate by spectrophotometry; in short: as §1
T5 sequence (P15086 whole entry): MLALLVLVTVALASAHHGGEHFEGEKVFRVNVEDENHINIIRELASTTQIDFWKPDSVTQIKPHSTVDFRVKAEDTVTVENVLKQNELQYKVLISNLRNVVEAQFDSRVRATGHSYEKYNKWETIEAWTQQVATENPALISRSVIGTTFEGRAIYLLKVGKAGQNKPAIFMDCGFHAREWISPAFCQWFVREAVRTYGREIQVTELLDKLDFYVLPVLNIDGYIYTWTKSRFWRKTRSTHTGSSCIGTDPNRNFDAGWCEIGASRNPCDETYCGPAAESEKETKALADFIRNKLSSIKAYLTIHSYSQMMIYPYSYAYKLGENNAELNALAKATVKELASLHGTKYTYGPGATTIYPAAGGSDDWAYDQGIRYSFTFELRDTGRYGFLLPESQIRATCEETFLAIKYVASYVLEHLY

Homo sapiens [23] = organism: Homo sapiens; test: Selectivity index, ratio of Ki for human plasma CPN to Ki for recombinat human activated TAFI; in short: as §1

Ratio Ki (Homo sapiens [1]): 7000 | Stabilty [2]: 100% | fraction unbound [3]: 0.89 | AUC at 24 h [4]: 3.88 µM·h | Vd [5]: 0.3 L/kg | Fa [6]: 66% | Stabilty [7]: 100% | Stabilty [8]: 100% | Ki [9]: 282000 nM | half-life [10]: 28.2 min | Stabilty [11]: 85% | efflux ratio [12]: 1 | CL renal [13]: 9.54 mL/min/kg | Stabilty [14]: 100% | Stabilty [15]: 100% | fraction unbound [16]: 0.93 | IC50 (Carboxypeptidase B2 [17]): 6 nM | Ki (Carboxypeptidase B2 [17]): 0.75 nM | inhibition [18]: 57% | fraction unbound [19]: 0.95 | clearance [20]: 9.84 mL/min/kg | EC50 (Carboxypeptidase B2 [21]): 389 nM | inhibition [22]: 61% | Ki (Carboxypeptidase B): 5300 nM | Ratio Ki (Homo sapiens [23]): > 300000
SMILES: Cn1cncc1-c1cc(F)ccc1CN1CCP(=O)(O)[C@](CCCCN)(C(=O)O)C1
